Source: ChEMBL document CHEMBL4665779, “Novel 2-Substituted 3-Hydroxy-1,6-dimethylpyridin-4(1H)-ones as Dual-Acting Biofilm Inhibitors of Pseudomonas aeruginosa” (J Med Chem, 2020)
The source made the active and inactive calls. The calls are words filed in the database; no cut-off is given here.

Experiments:
Pseudomonas aeruginosa [1] = experiment: Inhibition of biofilm formation in multidrug resistant Pseudomonas aeruginosa FB at 5 uM relative to control; assay type: functional
Pseudomonas aeruginosa [2] = experiment: Inhibition of biofilm formation in multidrug resistant Pseudomonas aeruginosa FB at 20 uM relative to control; assay type: functional
Pseudomonas aeruginosa [3] = experiment: Inhibition of biofilm formation in multidrug resistant Pseudomonas aeruginosa 1167 at 1.25 uM relative to control; assay type: functional
Pseudomonas aeruginosa [4] = experiment: Inhibition of biofilm formation in multidrug resistant Pseudomonas aeruginosa 1167 at 5 uM relative to control; assay type: functional
Pseudomonas aeruginosa [5] = experiment: Inhibition of biofilm formation in multidrug resistant Pseudomonas aeruginosa 1167 at 10 uM relative to control; assay type: functional
Pseudomonas aeruginosa [6] = experiment: Inhibition of biofilm formation in multidrug resistant Pseudomonas aeruginosa 1167 at 20 uM relative to control; assay type: functional
Pseudomonas aeruginosa [7] = experiment: Inhibition of biofilm formation in multidrug resistant Pseudomonas aeruginosa 1121 at 1.25 uM relative to control; assay type: functional
Pseudomonas aeruginosa [8] = experiment: Inhibition of biofilm formation in multidrug resistant Pseudomonas aeruginosa 1121 at 5 uM relative to control; assay type: functional
Pseudomonas aeruginosa [9] = experiment: Inhibition of biofilm formation in multidrug resistant Pseudomonas aeruginosa 1121 at 10 uM relative to control; assay type: functional
L02 = experiment: Cytotoxicity against human L02 cells assessed as reduction in cell viability up to 50 uM after 16 hrs by MTT assay; assay type: cell-based; details: l02, 16 h
Method in brief: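 Vero or LO2 cells were seeded at 5000–15000 cells/well for 16 h, PBS-washed, then exposed to compound in DMEM at 37 °C and 5% CO2 for 16 h. MTT (20 μL of 5 mg/mL) was added for 3 h, and formazan was dissolved in DMSO and read at 570 nm. Triplicate; mean ± SD.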

Pseudomonas aeruginosa [10] = experiment: Inhibition of swarming motility of Pseudomonas aeruginosa PAO1 measured after 16 hrs; assay type: functional, organism-based; details: dose microM 1.25-20, time 16.0 hrs
Method in brief: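 LB plates with 0.5% agar, 0.5% casamino acids and 0.5% glucose contained compound at 0–20 μM. Plates were dried 1 h, then 1 μL PAO1 (OD600 1) was spotted on the centre. Incubation was 16 h at 37 °C; three independent experiments.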

[11] = target: 3-(3-hydroxydecanoyloxy)decanoate synthase (Pseudomonas aeruginosa (strain ATCC 15692 / PAO1 / 1C / PRS 101 / LMG12228)) (UniProt Q51559); experiment: Inhibition of rhlA fluorescence in Pseudomonas aeruginosa PAO1 transfected with GFP by measuring fluorescence intensity every 15 mins for 12 hrs by microtiter plate reader assay; details: dose microM 1.25-20, time 12.0 hrs
Method in brief: (§1)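 PAO1-gfp, PAO1-lasB-gfp, PAO1-rhlA-gfp or PAO1-pqsA-gfp reporters were grown overnight in LB, then diluted in ABTGC medium to OD600 0.02, with compound at 1.25–20 μM. Controls were 0.1% DMSO and a blank. OD600 and GFP fluorescence (ex 485/em 535 nm) were read every 15 min for at least 12 h at 37 °C; triplicate.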

[12] = target: Elastase (Pseudomonas aeruginosa (strain ATCC 15692 / PAO1 / 1C / PRS 101 / LMG12228)) (UniProt P14756); experiment: Inhibition of lasB fluorescence in Pseudomonas aeruginosa PAO1 transfected with GFP by measuring fluorescence intensity every 15 mins for 12 hrs by microtiter plate reader assay; details: dose microM 1.25-20, time 12.0 hrs; method in brief: as §1
[13] = system: Pseudomonas aeruginosa PAO1; experiment: Inhibition of quorum sensing system las in Pseudomonas aeruginosa PAO1 assessed as reduction in elastase production at 1.25 to 20 uM after 24 hrs by BODIPY fluorophore based fluorescence assay; details: dose microM 1.25-20, time 24.0 hrs
Method in brief: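 PAO1 in LB at OD600 0.01 was incubated with compound (0–20 μM) for 24 h at 37 °C with shaking. The centrifuged supernatant was mixed with BODIPY FL-labelled DQ elastin substrate. Fluorescence (ex 490/em 520 nm) was read every 10 min for 5 h.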

Pseudomonas aeruginosa [14] = experiment: Binding affinity to […] overexpressed in Pseudomonas aeruginosa PAO1 assessed as inhibition of biofilm formation at 1.25 to 20 uM; details: dose microM 1.25-20
[15] = system: Pseudomonas aeruginosa PAO1; experiment: Induction of iron chelation in Pseudomonas aeruginosa PAO1 assessed as increase in intracellular pyochelin level at 1.25 to 20 uM in presence of 10 uM FeCl3 by fluorescence microplate reader assay; assay type: cell-based; details: dose microM 1.25-20
[16] = system: Pseudomonas aeruginosa PAO1; experiment: Induction of iron chelation in Pseudomonas aeruginosa PAO1 assessed as increase in iron deficiency by measuring change in total ferric ion concentration at 5 uM by inductively coupled plasma mass spectrometry (reference value: 1.91 +/- 0.8 uM)
Method in brief: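 PAO1 (OD600 0.05) was diluted 1:100 into ABTGC medium and grown 24 h at 37 °C with shaking, with compound; DFP at 20 μM was the reference. Pellets were washed twice in HEPES and lysed with lysozyme in 50 mM HEPES plus sonication for 30 min. Lysates were digested with 1 M nitric acid, centrifuged, and analysed by ICP-MS. Mean ± SD, triplicate.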

Pseudomonas aeruginosa [17] = experiment: Antibiofilm activity against Pseudomonas aeruginosa PAO1 assessed as inhibition of biofilm formation after 24 hrs by SYTO 9/propidium iodide staining based confocal microscopic analysis; assay type: functional, organism-based; details: dose microM 1.25-20, time 24.0 hrs
Method in brief: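 Biofilms were grown as in the crystal violet assay but on glass-bottom wells, with compound at 1.25–20 μM for 24 h at 37 °C against an untreated control. Wells were rinsed three times with PBS and stained for 15 min in the dark with 1 μM SYTO 9 and 10 μM propidium iodide. Confocal imaging used a 63× oil objective; triplicate.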

Pseudomonas aeruginosa [18] = experiment: Antibiofilm activity against Pseudomonas aeruginosa PAO1 assessed as inhibition of biofilm formation after 24 hrs by crystal violet staining based assay; assay type: functional, organism-based; details: dose microM 1.25-20, time 24.0 hrs
Method in brief: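 PAO1 (OD600 0.05) was cultured in ABTGC medium at 37 °C for 24 h with compound (1.25–20 μM for the dose series). Wells were PBS-washed three times, methanol-fixed for 30 min, air-dried, and stained with 0.1% crystal violet for 30 min. Stain was solubilized in 33% acetic acid and read at 570 nm. Compound stocks were […]. Run in triplicate.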

[19] = Growth inhibition of Pseudomonas aeruginosa PAO1 at 512 uM by CLSI-based broth microdilution method
Method in brief: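 Broth microdilution following CLSI standards: two-fold serial dilutions were made in Mueller-Hinton broth and inoculated with P. aeruginosa to a final OD600 of 0.05. The top final concentration is printed as […].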

Sequence of Elastase (Pseudomonas aeruginosa (strain ATCC 15692 / PAO1 / 1C / PRS 101 / LMG12228)) (P14756 198-498 limits assumed): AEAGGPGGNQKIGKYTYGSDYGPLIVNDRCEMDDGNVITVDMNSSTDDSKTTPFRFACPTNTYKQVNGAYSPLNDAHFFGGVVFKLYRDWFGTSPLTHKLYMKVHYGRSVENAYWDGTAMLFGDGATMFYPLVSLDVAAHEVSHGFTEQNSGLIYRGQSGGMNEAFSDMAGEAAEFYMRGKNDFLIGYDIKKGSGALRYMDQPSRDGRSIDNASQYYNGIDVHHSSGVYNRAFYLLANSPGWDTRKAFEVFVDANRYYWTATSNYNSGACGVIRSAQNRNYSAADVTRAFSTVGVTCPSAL

Work on `CCCCCCC(=O)NCc1c(O)c(=O)cc(C)n1C` yielded an inhibition at 5 µM (Pseudomonas aeruginosa [1]) of 3.57%, an inhibition at 20 µM (Pseudomonas aeruginosa [2]) of 14.4% and an inhibition at 1.25 µM (Pseudomonas aeruginosa [3]) of 34.5%. For the same molecule, the inhibition at 5 µM (Pseudomonas aeruginosa [4]) was 43.7%, the inhibition at 10 µM (Pseudomonas aeruginosa [5]) was 47.4% and the inhibition at 20 µM (Pseudomonas aeruginosa [6]) was 51.4%. The inhibition at 1.25 µM (Pseudomonas aeruginosa [7]) was 11.8%, the inhibition at 5 µM (Pseudomonas aeruginosa [8]) was 10.6% and the inhibition at 10 µM (Pseudomonas aeruginosa [9]) was 4.41%. The Activity (L02) was “Non-Toxic”, the inhibition (Pseudomonas aeruginosa [10]) was “Dose-dependent effect” and the inhibition [11] was “Dose-dependent effect”. The inhibition [12] was “Dose-dependent effect”, the inhibition [13] was “Active” and the inhibition (Pseudomonas aeruginosa [14]) was “Active”. For the same molecule, the Activity [15] was “Active”, the Activity [16] was 1.17 µM and the Activity (Pseudomonas aeruginosa [17]) was “Dose-dependent effect”. For the same molecule, the inhibition (Pseudomonas aeruginosa [18]) was “Dose-dependent effect” and the “growth inhibition (GI)” value [19] was “Non-Toxic”.
